Laboratory results as given in ChEMBL document CHEMBL1125438, “Synthesis and anti-HIV activity of 4'-azido- and 4'-methoxynucleosides” (J Med Chem, 1992).
Several values for one entry are separate records, joined by “and”; a condition that tells them apart may be missing. Identical values can stand only once.

What was measured:
[1] = In vitro Cytotoxic concentration in mock-infected A3.01 cells.; format: functional, Homo sapiens
Summary of the method: (§1)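 Toxicity was read on mock-infected A3.01, H9 or PBL cells handled alongside the infected ones (3 h mock infection, wash). Compounds were 3-fold serially diluted (AZT 5-fold). Incubation lasted 7 days, with medium and compound changed on day 4. Cytotoxicity was graded by eye from cell morphology and death. […] Single determination.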

[2] = Selectivity index is defined as CC25(A3.01 cells) / IC50(A3.01 cells); format: functional
Summary of the method: (§2)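 Selectivity index = CC25/IC50 within each line (A3.01, H9 or PBL). CC25 came from visual grading of mock-infected cells after 7 days. IC50 came from reverse transcriptase activity in infected-cell supernatants after 7 days, with medium and compound changed on day 4.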

[3] = In vitro Cytotoxic concentration in mock-infected A3.01 cells - 100% toxicity.; format: functional, Homo sapiens; summary of the method: as §1
[4] = Selectivity index is defined as CC25(A3.01 cells) / IC50(A3.01 cells); selectivity Index = CC25/IC50; format: functional; summary of the method: as §2
[5] = In vitro cytotoxic concentration for mock-infected CD4+ T cells at which 25% cells were destroyed; format: functional, T-cell; summary of the method: as §1
[6] = In vitro cytotoxic concentration for mock-infected cells at which complete destruction of cells was observed; format: functional; summary of the method: as §1
[7] = test system: H9; assay: In vitro Cytotoxic concentration which reduced HIV-1 LAV infected H9 cells by 50 percent; format: functional, cell-based; details: Homo sapiens
Summary of the method: (§3)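 Cells (A3.01, H9 or PBL) infected with HIV-1 LAV for 3 h at 37 °C in 5% CO2, then washed free of unadsorbed virus. Test compounds were serially diluted 3-fold and AZT 5-fold. Cultures ran 7 days, with medium and compound renewed on day 4. Reverse transcriptase activity in supernatants gave virus levels. IC50 = concentration cutting virus by 50% versus control cultures. Single determination.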

[8] = test system: MT2; assay: In vitro Cytotoxic concentration which reduced G 910-6p2 (post-AZT) infected MT-2 cells by 50 percent; format: functional, cell-based; details: Homo sapiens
Summary of the method: (§4)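 MT-2 cells were infected for 3 h at 37 °C in 5% CO2 with HIV-1 LAV or with clinical isolates G762-3, H112-2 (pre-AZT) or G691-2, G910-6p2 (post-AZT), then washed. Serial compound dilutions (3-fold; AZT 5-fold) followed, with 4-day incubation. Virus was measured as p24 core antigen by kit. IC50 = 50% reduction versus control cultures. Single determination.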

[9] = (§5) In vitro Cytotoxic concentration which destroyed HIV-1 LAV infected peripheral blood lymphocytes (PBL) completely; format: functional; summary of the method: as §1
[10] = test system: MT2; assay: In vitro Cytotoxic concentration which destroyed HIV-1 LAV infected MT-2 cells completely; format: functional, Homo sapiens
Summary of the method: (§6)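 MT-2 cells were mock-infected for 3 h at 37 °C in 5% CO2, then washed. Compound was added as serial dilutions (3-fold; AZT 5-fold) and incubated 4 days. Cytotoxicity was counted by trypan blue dye exclusion on a hemocytometer. […] Single determination.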

[11] = test system: H9; assay: In vitro Cytotoxic concentration which reduced HIV-1 LAV infected H9 cells by 25 percent; format: functional, Homo sapiens; summary of the method: as §1
[12] = test system: MT2; assay: In vitro Cytotoxic concentration which reduced H 112-2(pre-AZT) infected MT-2 cells by 50 percent; format: functional, cell-based; details: Homo sapiens; summary of the method: as §4
[13] = test system: H9; assay: In vitro Cytotoxic concentration which destroyed HIV-1 LAV infected H9 cells completely; format: functional, Homo sapiens; summary of the method: as §1
[14] = test system: MT2; assay: In vitro Cytotoxic concentration which reduced HIV-1 LAV infected MT-2 cells by 25 percent; format: functional, Homo sapiens; summary of the method: as §6
[15] = test system: MT2; assay: In vitro Cytotoxic concentration which reduced HIV-1 LAV infected MT-2 cells by 50 percent; format: functional, cell-based; details: Homo sapiens; summary of the method: as §4
[16] = test system: MT2; assay: In vitro Cytotoxic concentration which reduced G 691-2(post-AZT) infected MT-2 cells by 50 percent; format: functional, cell-based; details: Homo sapiens; summary of the method: as §4
[17] = test system: MT2; assay: In vitro Cytotoxic concentration which reduced G 762-3(pre-AZT) infected MT-2 cells by 50 percent; format: functional, cell-based; details: Homo sapiens; summary of the method: as §4
[18] = In vitro Cytotoxic concentration which reduced HIV-1 LAV infected peripheral blood lymphocytes by 50 percent; format: functional; summary of the method: as §3
[19] = In vitro Cytotoxic concentration which reduced HIV-1 LAV infected peripheral blood lymphocytes (PBL) by 25 percent; format: functional; summary of the method: as §1
[20] = Selectivity index is defined as CC25(H9 cells) / […]; format: functional; summary of the method: as §2
[21] = Selectivity index is defined as CC25(PBLcells) / […]; format: functional; summary of the method: as §2
[22] = test system: MT2; assay: as §5; format: functional, Homo sapiens; summary of the method: as §1
[23] = Selectivity index is defined as CC25(MT2 cells) / […]; format: functional
Summary of the method: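 Selectivity index = CC25/IC50 in MT-2 cells. CC25 came from trypan blue exclusion on mock-infected cells after 4 days. IC50 came from the 50% reduction in p24 antigen in HIV-1 LAV-infected cultures after 4 days.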

In the case of `[N-]=[N+]=N[C@]1(CO)O[C@@H](n2ccc(=O)[nH]c2=O)C[C@@H]1O`, the CC25 [1] is reported as 200 µM, the Selectivity index [2] is reported as 250 and the CC100 [3] is reported as >200 µM.
`Cc1cn([C@H]2CC[C@@](CO)(N=[N+]=[N-])O2)c(=O)[nH]c1=O` gave a CC25 [1] of 11.1 µM and a CC100 [3] of 33.3 µM.
With `[N-]=[N+]=N[C@]1(CO)O[C@@H](n2ccc(N)nc2=O)[C@H](O)[C@@H]1O` [4'-AZIDOCYTIDINE] the CC25 [1] was 8.2 µM and the CC100 [3] was 74.1 µM.
For `CO[C@]1(CO)O[C@@H](n2cnc3c(O)nc(N)nc32)C[C@@H]1O`, the Selectivity index [4] was 220, the CC25 [5] was 22 µM and the CC100 [6] was 67 µM.
With `[N-]=[N+]=N[C@]1(CO)O[C@@H](N2C=NC3C(=O)N=CN=C32)C[C@@H]1O` (some centres not stated) the CC25 [1] was <22 µM, the Selectivity index [2] was <34 and the CC100 [3] was 200 µM.
With `CO[C@]1(CO)O[C@@H](n2cc(C)c(=O)[nH]c2=O)C[C@@H]1O` the CC25 [1] was >200 µM, the Selectivity index [2] was >23.6 and the CC100 [3] was >200 µM.
In the case of `CO[C@H]1C[C@H](n2cc(C)c(=O)[nH]c2=O)O[C@@]1(CO)N=[N+]=[N-]`, the CC25 [1] is reported as >200 µM, the Selectivity index [2] is reported as >9.8 and the CC100 [3] is reported as >200 µM.
In the case of `[N-]=[N+]=N[C@]1(CO)O[C@@H](n2cc(Cl)c(=O)[nH]c2=O)C[C@@H]1O`, the CC25 [1] is reported as 1000 µM, the Selectivity index [2] is reported as 17900 and the CC100 [3] is reported as >1000 µM.
With `[N-]=[N+]=N[C@]1(CO)O[C@@H](n2cnc3c(N)ncnc32)C[C@@H]1O` the CC25 [1] was 50 µM, the Selectivity index [2] was 385 and the CC100 [3] was >50 µM.
In the case of `Cc1cn(C2C=CC(CO)(N=[N+]=[N-])O2)c(=O)[nH]c1=O` (configuration not stated), the CC25 [1] is reported as 2.5 µM and the CC100 [3] is reported as 7.4 µM.
With `COC1(CO)OC(n2cc(C)c(=O)[nH]c2=O)CC1F` (configuration not stated) the CC25 [1] was 400 µM, the Selectivity index [2] was 125 and the CC100 [3] was >400 µM.
With `CO[C@]1(CO)O[C@@H](n2cnc3c(N)ncnc32)C[C@@H]1O` the CC25 [1] was 1000 µM, the Selectivity index [2] was 64.5 and the CC100 [3] was >1000 µM.
Molecule `Cc1cn([C@H]2CC[C@](CO)(N=[N+]=[N-])O2)c(=O)[nH]c1=O` has a CC25 [1] of 22 µM and a CC100 [3] of 200 µM.
Molecule `[N-]=[N+]=N[C@]1(CO)O[C@@H](N2C=NC3C(=O)N=C(N)N=C32)C[C@@H]1O` (some centres not stated) has a CC25 [1] of 0.21 µM, a Selectivity index [2] of 70 and a CC100 [3] of 1.9 µM.
With `Cc1cn([C@H]2C[C@H](N=[N+]=[N-])[C@@H](CO)O2)c(=O)[nH]c1=O` [ZIDOVUDINE] the IC50 [7] was 0.03 µM, the CC25 [1] was 825 µM and the IC50 [8] was 31 µM. For the same molecule, the CC100 [9] was >500 µM, the CC100 [10] was >500 µM and the CC25 [11] was 44 µM. The IC50 [12] was 0.2 µM, the CC100 [3] was 3300 µM and the CC100 [13] was 1200 µM. It also gave a CC25 [14] of 56 µM, an IC50 [15] of 0.16 µM and an IC50 [16] of 10 µM. The IC50 [17] was 0.22 µM, the IC50 [18] was 0.08 µM and the CC25 [19] was 4 µM.
`[N-]=[N+]=N[C@]1(CO)O[C@@H](n2ccc(N)nc2=O)C[C@@H]1O` gave a CC25 [1] of 0.21 µM, a Selectivity index [2] of 53 and a CC100 [3] of 1.9 µM.
For `[N-]=[N+]=N[C@]1(CO)O[C@@H](n2ccc(=O)[nH]c2=O)[C@H](O)[C@@H]1O`, the CC25 [1] was >200 µM, the Selectivity index [2] was >2.74 and the CC100 [3] was >200 µM.
With `Cc1cn([C@H]2C[C@H](O)[C@](CO)(N=[N+]=[N-])O2)c(=O)[nH]c1=O` the IC50 [7] was 0.4 µM, the IC50 [8] was 0.52 µM and the CC100 [10] was >500 µM. The CC25 [11] was 25 µM, the IC50 [12] was 0.4 µM and the Selectivity index [2] was 800. The CC100 [3] was 200 µM and >200 µM, the CC100 [13] was 667 µM and the CC25 [14] was 56 µM. The Selectivity index [20] was 625, the Selectivity index [21] was 125 and the IC50 [15] was 0.4 µM. For the same molecule, the IC50 [16] was 0.34 µM, the IC50 [17] was 0.43 µM and the CC100 [22] was >200 µM. The IC50 [18] was 0.02 µM, the CC25 [19] was 2.5 µM and the Selectivity index [23] was 140.
